Results from paper PMC5402717 (Pain, 2017).
“Also recorded” adds a separate entry of the source.

Tests used:
PKG-1α [1] = conditions: cited from earlier work
Sprague-Dawley rats [2] = assay: CFA-induced thermal hyperalgesia; assay type: in vivo, rat
In short: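 Male Sprague-Dawley rats (250-300 g) given 100 μL CFA intraplantar; one day later, test compound was given intrathecally at L4/L5 (15 μL, 1% DMSO/saline, saline flush) or into the tail vein (1 mL, quarter normal saline), vs vehicle. Hargreaves radiant heat test: glass at 30°C, 30 min acclimation, baseline latency ~10 s, 20 s cutoff. Both paws tested the following day, double-blind.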

PKG-1α [3] = assay: PKG-1α activity in sciatic nerve segment after capsaicin injection; assay type: in vivo, rat; conditions: capsaicin 0.1 μM under the perineurium of the sciatic nerve, 30 minutes
In short: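 Capsaicin (0.1 μM) injected under the sciatic nerve perineurium, with an equal vehicle volume into the contralateral nerve. After 30 min, the 1 cm segment containing the injection site was harvested and homogenized. Equal-protein samples were assayed for PKG-1α activity; N = 4.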

panel of 274 kinases = assay: Kinase panel screening, overall selectivity; assay type: biochemical
[4] = General observation for abnormalities or deficits; assay type: in vivo, rat; conditions: N46-injected rats
[5] = Stability of N46 in plasma in vitro; assay type: in vitro ADME; conditions: rat plasma, 37°C
purified bovine PKG-1α = biological target: T1, purified bovine PKG-1α (Bos taurus, UniProt P00516); assay: In vitro protein kinase G assay; assay type: biochemical; conditions: for IC50: IC50 for PKG-1α
T1 sequence (P00516 1-671): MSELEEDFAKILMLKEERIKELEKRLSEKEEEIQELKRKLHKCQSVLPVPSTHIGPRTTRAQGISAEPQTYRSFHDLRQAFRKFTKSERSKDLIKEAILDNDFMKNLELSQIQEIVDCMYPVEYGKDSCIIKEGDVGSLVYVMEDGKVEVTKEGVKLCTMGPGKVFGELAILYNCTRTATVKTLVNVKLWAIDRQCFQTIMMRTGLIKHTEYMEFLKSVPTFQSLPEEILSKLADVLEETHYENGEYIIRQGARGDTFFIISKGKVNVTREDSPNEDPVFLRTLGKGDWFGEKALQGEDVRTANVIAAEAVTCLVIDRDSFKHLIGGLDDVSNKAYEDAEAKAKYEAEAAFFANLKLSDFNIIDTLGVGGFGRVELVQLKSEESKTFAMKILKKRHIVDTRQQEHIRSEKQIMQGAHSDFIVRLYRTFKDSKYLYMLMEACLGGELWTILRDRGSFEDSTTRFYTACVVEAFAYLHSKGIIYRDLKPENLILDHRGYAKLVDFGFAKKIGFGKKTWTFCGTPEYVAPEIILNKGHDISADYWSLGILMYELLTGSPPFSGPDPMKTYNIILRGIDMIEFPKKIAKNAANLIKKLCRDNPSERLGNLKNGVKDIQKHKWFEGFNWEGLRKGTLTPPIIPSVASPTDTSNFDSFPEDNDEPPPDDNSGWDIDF
In short: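 Reaction started with 10 μM [32P]-ATP, run 20 min at 37°C, stopped with 50 mM EDTA. Peptide captured on phosphocellulose filters, counted by β-scintillation. IC50s are single determinations in duplicate.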

[6] = biological target: recombinant catalytic domain of human PKA (Homo sapiens, UniProt P17612); assay: In vitro cAMP-dependent kinase; assay type: biochemical
In short: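 Recombinant human PKA catalytic domain with kemptide substrate; activity measured as 32P incorporation from [γ-32P]ATP in Tris buffer. Labeled peptide captured on cellulose phosphate filters and counted by β-scintillation. IC50s are single determinations run in duplicate.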

Sprague-Dawley rats [7] = assay: Capsaicin-induced mechanical hypersensitivity; assay type: in vivo, rat; conditions: 10 nmol N46 into hind paw, no capsaicin
In short: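 Male Sprague-Dawley rats given 10 nmol test compound intraplantar, without capsaicin. von Frey hairs (0.4-15 g) applied for ~6 s each, up-down sequence starting at 2 g. 50% paw withdrawal threshold calculated by the Chaplan method at set times after injection; n = 15 per group; double-blind.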

[8] = biological target: cardiac hERG potassium channel (Homo sapiens, UniProt Q12809); assay: hERG tail current recording; assay type: cell-based
In short: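 hERG tail currents evoked by a voltage protocol applied every 10 s. Test compound applied cumulatively at 0.1, 0.3, 1.0, 3, 10 and 30 μM, 5 min per concentration, with 1 μM cisapride as positive control. Mean percent inhibition from 13 cells gave a 6-point curve, from which IC50 was calculated.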

Sprague-Dawley rats [9] = assay: MIA-induced osteoarthritic knee joint pain; assay type: in vivo, rat; conditions: 5 nmol intra-articular 14 days after MIA
In short: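 Baseline hind-limb weight bearing taken on day 0. Rats then received 3 mg MIA in 50 μL saline into the right knee and saline into the left. At 14 days, 5 nmol test compound or quarter-saline vehicle (50 μL) was given intra-articularly. Incapacitance tester: paw force averaged over 5 s, 3 trials per point, expressed as percent difference between limbs.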

[10] = Heart rate and blood pressure monitoring after N46 injection; assay type: in vivo, rat; conditions: injected 1uM N46, monitored 30 minutes; data not shown
In short: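 Heart rate and systolic and diastolic blood pressure recorded for a 30 min baseline, then 1uM test compound injected and monitoring continued for 30 min.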

[11] = Tissue distribution of N46 in vivo; conditions: rat, tail vein injection
In short: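 Test compound injected into the rat tail vein. Tissues homogenized in 0.1N sodium carbonate (2 mL) plus methanol (6 mL), centrifuged, and supernatant analyzed by LC/MS. C18 column, acetonitrile-water gradient 0-100% over 20 min, detection at 220 nm. Results corrected for % recovery using spiked standard curves.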

Chain of cardiac hERG potassium channel (Q12809 whole entry): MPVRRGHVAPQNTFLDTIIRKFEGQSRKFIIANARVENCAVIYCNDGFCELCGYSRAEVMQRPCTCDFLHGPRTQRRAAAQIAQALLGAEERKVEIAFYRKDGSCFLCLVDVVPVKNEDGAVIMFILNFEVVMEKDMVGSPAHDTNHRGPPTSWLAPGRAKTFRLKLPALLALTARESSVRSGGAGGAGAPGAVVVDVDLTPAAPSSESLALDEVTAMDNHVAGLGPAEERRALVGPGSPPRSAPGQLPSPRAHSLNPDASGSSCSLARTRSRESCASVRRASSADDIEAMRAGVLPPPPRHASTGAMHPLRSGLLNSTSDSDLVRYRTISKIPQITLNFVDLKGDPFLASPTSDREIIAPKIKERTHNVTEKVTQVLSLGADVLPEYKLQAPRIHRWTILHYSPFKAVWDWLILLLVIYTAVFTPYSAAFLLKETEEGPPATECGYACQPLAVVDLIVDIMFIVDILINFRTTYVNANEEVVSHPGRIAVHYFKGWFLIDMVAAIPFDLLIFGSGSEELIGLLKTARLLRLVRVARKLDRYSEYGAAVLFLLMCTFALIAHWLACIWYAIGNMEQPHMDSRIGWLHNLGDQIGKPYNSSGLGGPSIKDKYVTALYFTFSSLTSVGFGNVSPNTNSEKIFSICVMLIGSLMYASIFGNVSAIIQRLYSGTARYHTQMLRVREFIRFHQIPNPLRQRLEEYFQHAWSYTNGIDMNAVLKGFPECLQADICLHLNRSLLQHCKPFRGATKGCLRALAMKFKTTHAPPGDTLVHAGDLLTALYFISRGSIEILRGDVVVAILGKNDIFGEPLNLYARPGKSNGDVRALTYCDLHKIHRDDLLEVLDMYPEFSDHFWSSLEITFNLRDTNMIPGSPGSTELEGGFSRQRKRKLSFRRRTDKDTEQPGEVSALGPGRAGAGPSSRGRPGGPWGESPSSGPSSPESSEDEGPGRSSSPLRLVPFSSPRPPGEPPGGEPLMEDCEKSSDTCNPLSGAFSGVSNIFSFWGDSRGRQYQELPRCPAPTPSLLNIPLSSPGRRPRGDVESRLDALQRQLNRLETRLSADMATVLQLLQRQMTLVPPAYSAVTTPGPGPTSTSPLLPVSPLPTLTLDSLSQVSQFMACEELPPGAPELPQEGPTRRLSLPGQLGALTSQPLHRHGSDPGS

Nc1nc2c(nc(Sc3ccc(Cl)cc3)n2[C@@H]2O[C@@H]3CO[P@@](=O)(S)O[C@H]3[C@H]2O)c(=O)[nH]1 [RPG, Rp-8-pCPT-cGMPS, reference compound]
Ki (PKG-1α [1]): 500 nM
thermal hyperalgesia (PWL), CFA-injected paw (Sprague-Dawley rats [2]; 250 nmol intrathecal 1 day after CFA, PWL measured the following day, vs vehicle): alleviated significantly; also recorded: significant improvement in mean PWL
thermal threshold, contralateral noninflamed paw (Sprague-Dawley rats [2]; RPG intrathecal): no significant changes

COc1cc(CNC(=O)CCCC/C=C/C(C)C)ccc1O [capsaicin]
PKG-1α in the nerve segment that was active (PKG-1α [3]): 40 ± 15%

COC(=O)[C@@]1(OC)C[C@H]2O[C@]1(C)n1c3ccccc3c3c4c(c5c6ccccc6n2c5c31)C(=O)N(C)C4 [KT5823]
Ki (PKG-1α [1]): 234 nM

CCCOc1ccc(OC)c(F)c1C(=O)c1ccc(C(=O)N[C@@H]2CNC[C@H]2NC(=O)c2ccc3[nH]ncc3c2)cc1 [N46, N-((3R,4R)-4-(4-(2-fluoro-3-methoxy-6-propoxybenzoyl)benzamido)pyrrolidin-3-yl)-1H-indazole-5-carboxamide]
number of kinases inhibited more than 50% (panel of 274 kinases; 750 nM N46): 12
off-target hit rate (kinases inhibited by more than 50%) (panel of 274 kinases; 12 out of 274, dose of N46 where PKG-1 was inhibited 100%): 4.4%
sedation [4]: no evidence of sedation
stability in plasma (time stable) [5]: at least 7 hours
fold difference of IC50, PKA versus PKG-1α (purified bovine PKG-1α): 714 fold
IC50 (purified bovine PKG-1α): 7.5 nM
IC50 (purified bovine PKG-1α; 10 μM ATP, 37°C, 20 minutes): 7 nM
type of inhibition of PKG-1α (kinetic studies) (purified bovine PKG-1α; data not shown): noncompetitive inhibitor
IC50 [6]: 5000 nM
mechanical threshold, N46 alone (Sprague-Dawley rats [7]): had no effect
IC50 [8]: 4470 nM
thermal hyperalgesia (PWL), CFA-injected paw (Sprague-Dawley rats [2]; 0.25 nmol intrathecal 1 day after CFA, measured post-CFA day 2, vs vehicle): marked reduction
thermal hyperalgesia (PWL), CFA-injected paw (Sprague-Dawley rats [2]; 1 nmol into the tail vein 1 day after CFA, 24 hours later, vs vehicle): significantly increased the PWL; also recorded: significantly reduced the heat hyperalgesia
duration of relief after a single injection (Sprague-Dawley rats [2]; CFA model): at least 24 hours
thermal threshold, contralateral noninflamed paw (Sprague-Dawley rats [2]; N46 intrathecal): no significant changes
duration of relief after a single injection (Sprague-Dawley rats [9]): 7 days
weight bearing distribution (Sprague-Dawley rats [9]; days 15 and 21, vs vehicle): significant improvement in weight bearing distribution; also recorded: significantly reversed the MIA-induced shift in weight bearing
heart rate and systolic and diastolic blood pressure [10]: no significant effect
presence in the CNS [11]: not detected in the CNS
